Results from article PMC6634314 (Cell chemical biology, 2019).

What was measured:
[1] = target: MAPK1 (Homo sapiens, UniProt P28482); assay: mass shift assay; assay type: binding; details: incubated 4 and 24h
How it was run: (§1)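 Kinase protein at 0.12 mM in 10 mM HEPES pH 7.5, 500 mM NaCl, incubated with 0.2 mM test compound at 4°C for 4 h and 24 h. Samples were diluted in 0.1% formic acid and desalted on a C3 pre-column. ESI-TOF was run in positive mode at 120 V, and intact mass was obtained by deconvolution to detect the adduct.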

[2] = tested on: CSNK2A1; assay: MIB washout assay; assay type: binding, Human; details: H23 cells, 1 μM 4h, MIB pulldown ratio SM1-71/SM1-71-R
[3] = tested on: EIF2AK3; assay: MIB washout assay; assay type: binding, Human; details: H23 cells, 1 μM 4h, MIB pulldown ratio SM1-71/SM1-71-R
[4] = tested on: MET; assay: MIB washout assay; assay type: binding, Human; details: H23 cells, 1 μM 4h, MIB pulldown ratio SM1-71/SM1-71-R
[5] = target: T1, GAK (Homo sapiens, UniProt O14976); assay: mass shift assay; assay type: binding; details: incubated 4 and 24h
T1 sequence (O14976 1-1311): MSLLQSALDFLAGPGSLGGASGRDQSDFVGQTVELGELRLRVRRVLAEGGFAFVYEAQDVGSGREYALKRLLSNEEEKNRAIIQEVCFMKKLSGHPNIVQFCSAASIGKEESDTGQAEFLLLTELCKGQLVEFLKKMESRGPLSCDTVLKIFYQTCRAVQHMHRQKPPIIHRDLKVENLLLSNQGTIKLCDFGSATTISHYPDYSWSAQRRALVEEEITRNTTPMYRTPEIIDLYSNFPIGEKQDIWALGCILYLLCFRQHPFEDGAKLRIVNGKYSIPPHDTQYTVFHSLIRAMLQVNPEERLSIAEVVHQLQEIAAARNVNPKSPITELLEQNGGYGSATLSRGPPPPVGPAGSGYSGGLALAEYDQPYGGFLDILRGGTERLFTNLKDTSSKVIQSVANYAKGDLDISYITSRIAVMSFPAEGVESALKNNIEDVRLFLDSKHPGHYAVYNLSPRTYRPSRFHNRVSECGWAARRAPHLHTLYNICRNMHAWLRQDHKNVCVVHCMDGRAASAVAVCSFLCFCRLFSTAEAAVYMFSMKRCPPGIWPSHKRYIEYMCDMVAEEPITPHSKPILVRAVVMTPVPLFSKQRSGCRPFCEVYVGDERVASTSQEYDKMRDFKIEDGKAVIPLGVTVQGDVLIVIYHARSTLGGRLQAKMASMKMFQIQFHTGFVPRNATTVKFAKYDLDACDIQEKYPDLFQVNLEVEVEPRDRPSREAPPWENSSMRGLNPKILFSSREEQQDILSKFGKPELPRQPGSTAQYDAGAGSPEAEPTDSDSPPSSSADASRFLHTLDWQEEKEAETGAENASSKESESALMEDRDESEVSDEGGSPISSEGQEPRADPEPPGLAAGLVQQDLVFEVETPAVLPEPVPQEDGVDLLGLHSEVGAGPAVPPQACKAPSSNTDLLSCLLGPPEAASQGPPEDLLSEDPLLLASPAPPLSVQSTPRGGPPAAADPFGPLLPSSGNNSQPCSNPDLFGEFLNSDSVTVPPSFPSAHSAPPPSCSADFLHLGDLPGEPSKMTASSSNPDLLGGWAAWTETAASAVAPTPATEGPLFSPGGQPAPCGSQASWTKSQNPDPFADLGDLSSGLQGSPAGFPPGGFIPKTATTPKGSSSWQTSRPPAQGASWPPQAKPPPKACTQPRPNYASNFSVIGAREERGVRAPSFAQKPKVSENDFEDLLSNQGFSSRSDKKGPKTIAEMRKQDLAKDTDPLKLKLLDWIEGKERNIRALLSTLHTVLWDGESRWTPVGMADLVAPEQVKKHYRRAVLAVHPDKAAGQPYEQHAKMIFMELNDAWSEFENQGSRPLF
How it was run: as §1

[6] = tested on: MAPK3; assay: MIB washout assay; assay type: binding, Human; details: H23 cells, 1 μM 4h, MIB pulldown ratio SM1-71/SM1-71-R
[7] = tested on: MAPK1; assay: MIB washout assay; assay type: binding, Human; details: H23 cells, 1 μM 4h, MIB pulldown ratio SM1-71/SM1-71-R
[8] = tested on: STK16; assay: MIB washout assay; assay type: binding, Human; details: H23 cells, 1 μM 4h, MIB pulldown ratio SM1-71/SM1-71-R
[9] = tested on: INSR; assay: MIB washout assay; assay type: binding, Human; details: H23 cells, 1 μM 4h, MIB pulldown ratio SM1-71/SM1-71-R
[10] = tested on: PTK2; assay: MIB washout assay; assay type: binding, Human
[11] = tested on: PIK3R4; assay: MIB washout assay; assay type: binding, Human; details: H23 cells, 1 μM 4h, MIB pulldown ratio SM1-71/SM1-71-R
[12] = target: T1, GAK; assay: MIB washout assay; assay type: binding; details: H23 cells, 1 μM 4h, MIB pulldown ratio SM1-71/SM1-71-R
[13] = target: BMP2K (Homo sapiens, UniProt Q9NSY1); assay: MIB dose-dependent kinase inhibition assay; assay type: binding; details: read-out: IC50 in the MIB assay, H23 cell lysate, overnight 4°C
[14] = tested on: TNIK; assay: MIB washout assay; assay type: binding, Human; details: H23 cells, 1 μM 4h, MIB pulldown ratio SM1-71/SM1-71-R
[15] = target: YES1 (Homo sapiens, UniProt P07947); assay: MIB washout assay; assay type: binding; details: H23 cells, 1 μM 4h, MIB pulldown ratio SM1-71/SM1-71-R
[16] = tested on: EPHB2; assay: MIB washout assay; assay type: binding, Human; details: H23 cells, 1 μM 4h, MIB pulldown ratio SM1-71/SM1-71-R
[17] = target: T2, AURKA (Homo sapiens, UniProt O14965); assay: MIB dose-dependent kinase inhibition assay; assay type: binding; details: read-out: IC50 in the MIB assay, H23 cell lysate, overnight 4°C
T2 sequence (O14965 1-403): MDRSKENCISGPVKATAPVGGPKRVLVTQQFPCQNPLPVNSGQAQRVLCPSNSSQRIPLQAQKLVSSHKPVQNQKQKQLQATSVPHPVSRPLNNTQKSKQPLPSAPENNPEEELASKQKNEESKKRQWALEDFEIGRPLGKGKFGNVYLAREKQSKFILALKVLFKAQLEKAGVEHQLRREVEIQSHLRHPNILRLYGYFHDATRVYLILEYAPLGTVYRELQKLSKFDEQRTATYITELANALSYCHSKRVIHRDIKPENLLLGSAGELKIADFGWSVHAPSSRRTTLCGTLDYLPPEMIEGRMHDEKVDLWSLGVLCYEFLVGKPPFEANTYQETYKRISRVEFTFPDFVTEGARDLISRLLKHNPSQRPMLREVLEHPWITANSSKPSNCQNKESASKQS

[18] = tested on: CSNK1D; assay: MIB washout assay; assay type: binding, Human; details: H23 cells, 1 μM 4h, MIB pulldown ratio SM1-71/SM1-71-R

YES1, sequence (P07947 whole entry): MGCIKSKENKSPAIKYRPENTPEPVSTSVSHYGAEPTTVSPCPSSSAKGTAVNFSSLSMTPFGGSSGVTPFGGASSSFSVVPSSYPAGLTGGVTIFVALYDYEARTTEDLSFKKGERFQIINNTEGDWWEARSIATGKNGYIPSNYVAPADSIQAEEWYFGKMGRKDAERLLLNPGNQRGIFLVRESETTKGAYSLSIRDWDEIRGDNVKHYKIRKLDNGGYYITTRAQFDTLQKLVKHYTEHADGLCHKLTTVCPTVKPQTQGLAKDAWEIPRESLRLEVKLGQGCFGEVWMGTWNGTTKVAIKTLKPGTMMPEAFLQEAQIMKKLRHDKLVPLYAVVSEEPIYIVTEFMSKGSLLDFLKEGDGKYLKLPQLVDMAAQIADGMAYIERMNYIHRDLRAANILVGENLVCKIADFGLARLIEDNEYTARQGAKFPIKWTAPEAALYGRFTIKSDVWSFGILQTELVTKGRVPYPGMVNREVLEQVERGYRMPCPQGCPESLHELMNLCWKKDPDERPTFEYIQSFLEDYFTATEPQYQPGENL
MAPK1 (Homo sapiens, UniProt P28482), sequence (P28482 whole entry, species assumed): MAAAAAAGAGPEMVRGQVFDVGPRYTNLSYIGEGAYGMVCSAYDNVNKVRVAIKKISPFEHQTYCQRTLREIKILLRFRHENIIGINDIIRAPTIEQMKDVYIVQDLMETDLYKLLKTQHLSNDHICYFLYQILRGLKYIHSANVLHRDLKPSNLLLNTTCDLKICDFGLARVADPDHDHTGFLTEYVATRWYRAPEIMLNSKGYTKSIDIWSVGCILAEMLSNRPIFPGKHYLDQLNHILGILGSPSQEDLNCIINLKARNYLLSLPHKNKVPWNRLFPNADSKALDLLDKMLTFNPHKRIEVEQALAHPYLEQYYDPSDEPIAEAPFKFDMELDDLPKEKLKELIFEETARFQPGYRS
BMP2K, sequence (Q9NSY1 whole entry): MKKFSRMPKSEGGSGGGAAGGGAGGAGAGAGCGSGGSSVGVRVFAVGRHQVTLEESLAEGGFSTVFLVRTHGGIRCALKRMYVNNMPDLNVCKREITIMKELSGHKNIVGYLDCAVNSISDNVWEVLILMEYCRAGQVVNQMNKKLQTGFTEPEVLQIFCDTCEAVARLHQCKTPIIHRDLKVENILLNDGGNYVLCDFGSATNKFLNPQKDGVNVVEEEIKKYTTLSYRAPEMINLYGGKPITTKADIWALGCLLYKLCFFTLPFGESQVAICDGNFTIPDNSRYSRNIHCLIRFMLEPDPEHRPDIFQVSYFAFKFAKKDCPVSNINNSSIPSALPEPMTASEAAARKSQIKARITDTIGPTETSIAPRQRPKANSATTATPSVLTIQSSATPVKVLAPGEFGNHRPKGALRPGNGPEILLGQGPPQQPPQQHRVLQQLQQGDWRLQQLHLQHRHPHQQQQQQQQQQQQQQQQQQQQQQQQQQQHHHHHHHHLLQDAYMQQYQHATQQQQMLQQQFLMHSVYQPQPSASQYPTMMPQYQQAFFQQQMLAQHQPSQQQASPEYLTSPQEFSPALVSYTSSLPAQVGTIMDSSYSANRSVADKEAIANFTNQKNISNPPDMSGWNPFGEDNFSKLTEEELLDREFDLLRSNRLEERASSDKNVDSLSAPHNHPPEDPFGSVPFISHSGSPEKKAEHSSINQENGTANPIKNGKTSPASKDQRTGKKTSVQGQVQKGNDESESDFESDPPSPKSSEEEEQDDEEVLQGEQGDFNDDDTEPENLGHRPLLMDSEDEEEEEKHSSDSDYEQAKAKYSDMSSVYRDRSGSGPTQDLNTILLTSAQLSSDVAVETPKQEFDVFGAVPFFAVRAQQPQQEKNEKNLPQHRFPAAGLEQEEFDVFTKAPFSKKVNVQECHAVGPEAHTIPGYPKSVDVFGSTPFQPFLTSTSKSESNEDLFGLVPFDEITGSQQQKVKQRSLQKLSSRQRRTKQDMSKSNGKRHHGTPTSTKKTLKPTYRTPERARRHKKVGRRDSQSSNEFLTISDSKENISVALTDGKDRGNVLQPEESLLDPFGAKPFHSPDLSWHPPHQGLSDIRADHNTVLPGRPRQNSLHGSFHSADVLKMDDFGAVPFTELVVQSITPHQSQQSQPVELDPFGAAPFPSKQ

C=CC(=O)Nc1ccccc1Nc1nc(Nc2ccc(N3CCN(C)CC3)cc2)ncc1Cl [SM1-71]
covalent adduct formation (mass shift) [1]: formed covalent adducts | BI-0h ([2]; 0h post-washout): 0.8 | BI-6h ([2]; 6h post-washout): 0.64 | BI-0h ([3]; 0h post-washout): 0.8 | BI-6h ([3]; 6h post-washout): 0.66 | BI-0h ([4]; 0h post-washout): 0.75 | BI-6h ([4]; 6h post-washout): 0.53 | covalent adduct formation (mass shift) [5]: formed covalent adducts | BI-0h ([6]; 0h post-washout): 0.62 | BI-6h ([6]; 6h post-washout): 0.54 | BI-0h ([7]; 0h post-washout): 0.19 | BI-6h ([7]; 6h post-washout): 0.39 | BI-0h ([8]; 0h post-washout): 0.51 | BI-6h ([8]; 6h post-washout): 0.76 | BI-0h ([9]; 0h post-washout): 0.52 | BI-6h ([9]; 6h post-washout): 0.76 | BI-0h ([10]; H23 cells, 1 μM 4h, 0h post-washout, MIB pulldown ratio SM1-71/SM1-71-R): 1.3 | BI-6h ([10]; H23 cells, 1 μM 4h, 6h post-washout, MIB pulldown ratio SM1-71/SM1-71-R): 1.12 | Binding ([10]; class from BI 0h and 6h): Strongly Reversible (BI0h,6h greater than 1 suggesting a strong preference for reversible mode of inhibition) | BI-0h ([11]; 0h post-washout): 0.36 | BI-6h ([11]; 6h post-washout): 0.47 | BI-0h ([12]; 0h post-washout): 0.07 | BI-6h ([12]; 6h post-washout): 0.04 | IC50 [13]: < 10 nM | BI-0h ([14]; 0h post-washout): 0.67 | BI-6h ([14]; 6h post-washout): 0.74 | BI-0h ([15]; 0h post-washout): 0.21 | BI-6h ([15]; 6h post-washout): 0.1 | BI-0h ([16]; 0h post-washout): 0.7 | BI-6h ([16]; 6h post-washout): 0.5 | IC50 [17]: < 10 nM | BI-0h ([18]; 0h post-washout): 0.71 | BI-6h ([18]; 6h post-washout): 0.78
